ZTA counter = counter-screen for EBNA-1 inhibitors: inhibitors of Epstein-Barr virus ZTA; ZTA-DNA binding, fluorescence polarization; AID 2234; 320,000 compounds, 0.15% hits; P03206; inhibition, % at 11 µM; in the data active = inhibition above about 33%
Target sequence (P03206 whole entry, looked up): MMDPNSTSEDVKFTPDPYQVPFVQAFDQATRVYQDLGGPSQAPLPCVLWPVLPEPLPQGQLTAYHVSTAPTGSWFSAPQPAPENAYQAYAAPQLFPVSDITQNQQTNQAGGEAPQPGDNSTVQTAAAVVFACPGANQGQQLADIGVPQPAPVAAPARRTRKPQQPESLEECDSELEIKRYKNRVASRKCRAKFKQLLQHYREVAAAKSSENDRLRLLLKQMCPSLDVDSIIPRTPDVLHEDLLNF
NR3A LBD binder = binders of NR3A ligand-binding domain, primary screen, biophysical, differential scanning fluorimetry, uHTS; 340,000 compounds, 2.5% hits; Tm shift relative to glycine control, % at 25 µM; NR3A LBD differential scanning fluorimetry, Tm shift; 0% = protein alone, 100% = glycine-bound protein; Glutamate receptor ionotropic, NMDA 3A (GRIN3A) ligand-binding domain;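 active = melting temperature shift of at least 10% of the positive control shift, at one fixed dose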
EBNA-1 inhibitor = EBNA-1 DNA-binding inhibitors, primary screen, biochemical, fluorescence polarization; inhibition, % at 14.8 µM; 300,000 compounds, 0.34% hits; AID 1950, 2009; in the data active = inhibition above about 28%
FGF22 binding = binders of human FGF22 protein, primary screen, FGF22 synaptogenesis inhibitor project, biophysical, thermal shift, single point. Fibroblast growth factor 22 (Homo sapiens), Q9HCT0. AID 651658, 2012. recombinant FGF22 thermal shift, SYPRO orange fluorescence; percent of sucrose octasulfate shift, DMSO zero. 340,000 compounds, 1.5% hits. activity (Tm shift, normalised), % at 9.99 µM;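 active = mean Tm shift, scaled 0 neutral to 100 positive control, at about 1.3% or above, every replicate too, limit read from the data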
Target sequence (Q9HCT0 whole entry, looked up): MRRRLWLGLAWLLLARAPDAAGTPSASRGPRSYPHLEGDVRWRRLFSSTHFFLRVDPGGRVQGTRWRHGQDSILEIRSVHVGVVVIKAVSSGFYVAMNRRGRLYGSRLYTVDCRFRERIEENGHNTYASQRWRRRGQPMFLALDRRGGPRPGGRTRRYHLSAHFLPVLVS
DNA FID counter = compounds displacing fluorescent DNA intercalator, primary screen, artefact control for HCV NS3 helicase inhibitor project, biochemical, FID fluorescence; DNA fluorescent intercalator displacement; inhibition, % at 7.9 µM; 290,000 compounds, 0.17% hits; in the data active = inhibition above about 37%;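 also: 0% = vehicle and 100% = reference compound; higher means more ethidium bromide displaced from hairpin DNA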
NS3 helicase inh = inhibitors of HCV NS3 helicase, primary screen, biochemical, Cy5 molecular beacon fluorescence; NS3 helicase DNA unwinding; inhibition, % at 10.9 µM; 290,000 compounds, 0.56% hits; AID 1800, 2009;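 active = inhibition above the mean of all tested compounds plus 3 SD, set per campaign, cut at about 35% in these data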;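 also: 0% = DMSO wells and 100% = thioflavine S control wells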
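Assay system: hepatitis C virus NS3 helicase domain fragment enzyme. Also added: annealed dual-labelled DNA beacon duplex, ATP-started. Timing: 1 h reaction at 25 °C, ATP-initiated. Technique: Cy5 fluorescence at 0 and 60 min, beacon hairpin quenching. Evaluation: % inhibition of unwinding. Replication: one well per compound.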
Starred values were filed as active, the others as inactive. This is a sample that favours compounds with a hit; in the whole collection about 3.6% have one here.

`Nc1ccc2nc(-c3ccc(N)c(Cl)c3)[nH]c2c1` gave ZTA counter -13, NR3A LBD binder 16*, EBNA-1 inhibitor -2, DNA FID counter 24 and NS3 helicase inh -32.
Screening O=C(Cc1ccccc1)N[C@@H]1c2ccccc2CC[C@@H]1OCc1ccccc1 returned NR3A LBD binder 0 and FGF22 binding 0.
`O=C(Nc1c2ccccc2nc2ccccc12)C(Cl)(Cl)Cl` gave ZTA counter -10, NR3A LBD binder -9, EBNA-1 inhibitor -4, DNA FID counter 38* and NS3 helicase inh 15.
CCOc1ccc(Br)cc1S(=O)(=O)Nc1ccc(C(=O)Nc2ccc(C)cc2)cc1 was read as ZTA counter -3, NR3A LBD binder 18*, EBNA-1 inhibitor 4, FGF22 binding 0, DNA FID counter -1 and NS3 helicase inh -7.
For COc1ccc(/C=N/NC(=O)c2nc(Cl)c(Cl)c(N)c2Cl)cc1COc1ccc(F)cc1F the results were ZTA counter -3, NR3A LBD binder 10*, EBNA-1 inhibitor -6, DNA FID counter 3 and NS3 helicase inh 10.
`COc1ccc(S(=O)(=O)N[C@@H]2CC[C@@H](CC(=O)N3CCN(c4ccccc4)CC3)O[C@H]2CO)cc1` gave FGF22 binding 0.
For O=C(c1ccccc1)C(Nc1ccccn1)c1ccccc1 (stereo unspecified) the results were ZTA counter 4, NR3A LBD binder -2, EBNA-1 inhibitor -8, FGF22 binding 44*, DNA FID counter -4 and NS3 helicase inh 8.
Screening CCOc1cccc(=O)c2c(C)n(-c3ccc(C(=O)O)cc3)c(C)c12 returned ZTA counter 41*, NR3A LBD binder -1, EBNA-1 inhibitor 7, FGF22 binding 0, DNA FID counter -5 and NS3 helicase inh 22.
`Cc1ccc(NC(=O)/C(C#N)=C/c2ccsc2)c(C)c1` gave ZTA counter -12, NR3A LBD binder 12*, EBNA-1 inhibitor 1, FGF22 binding 0, DNA FID counter -5 and NS3 helicase inh -7.
C[C@@H]1CN([C@H](C)CO)C(=O)c2cc(C3=CCCCC3)cnc2O[C@H]1CN(C)C(=O)NC1CCCC1 was read as FGF22 binding 0.
`C[C@@H]1CN([C@@H](C)CO)C(=O)Cc2cc(NC(=O)C3CC3)ccc2O[C@H]1CN(C)Cc1ccc(C(=O)O)cc1` gave FGF22 binding 0.
For NC(=O)COc1ncnc2scc(-c3ccc(F)cc3)c12 the results were ZTA counter -19, NR3A LBD binder 0, EBNA-1 inhibitor -7, FGF22 binding 0, DNA FID counter 1 and NS3 helicase inh 4.
`CN1C[C@@H]2[C@@H]3C(=O)N(C)C(=O)[C@@H]3[C@](C)(C1=O)N2C(=O)c1ccc(F)cc1` gave NR3A LBD binder 10* and FGF22 binding 0.
CCOc1ccc(-c2c(C(=O)N/N=C/c3ccc(C)cc3)nnn2-c2nonc2N)cc1 was read as ZTA counter 10, NR3A LBD binder 7, EBNA-1 inhibitor -4, FGF22 binding 0, DNA FID counter -8 and NS3 helicase inh 1.
C[C@@H]1CN([C@H](C)CO)C(=O)c2cc(NC(=O)Cc3ccccc3)ccc2O[C@@H](C)CCCCO[C@@H]1CN(C)C(=O)Nc1cccc2ccccc12 was read as FGF22 binding 0.
`COc1ccc(NC(=O)c2ccc(N3C(=O)C4CC=C(Cl)CC4C3=O)cc2)cc1` (stereo unspecified) gave ZTA counter -1, NR3A LBD binder 18*, EBNA-1 inhibitor 1, FGF22 binding 0, DNA FID counter -24 and NS3 helicase inh -3.
Screening C[C@H](CO)N1C[C@H](C)[C@H](CN(C)Cc2ccccc2)Oc2ccc(NC(=O)CCN3CCOCC3)cc2CC1=O returned FGF22 binding 0.
`C[C@H]1CCCCO[C@@H](CN(C)C(=O)Nc2ccccc2)[C@@H](C)CN([C@@H](C)CO)C(=O)c2cc(NS(=O)(=O)c3ccc(Cl)cc3)ccc2O1` gave FGF22 binding 0.
For C[C@@H]1CN([C@H](C)CO)C(=O)Cc2cc(NS(=O)(=O)c3ccccc3)ccc2O[C@H]1CN(C)C the results were FGF22 binding 0.
